Measured values as given in publication PMC10422018 (Molecular Therapy, 2023).

Key:
3T3-L1 adipocytes [1] = experiment: Glycerol release from 3T3-L1 adipocytes treated with C26 CM; format: cell-based, mouse; conditions: 24 h
[2] = Stability of the peptides in solution; format: physicochemical; conditions: peptide in solution
3T3-L1 adipocytes [3] = experiment: LPS-induced glycerol release from 3T3-L1 adipocytes; format: cell-based, mouse; conditions: 0.5 µM or 5 µM, 1µg/ml LPS, 24 h
Procedure, shortened: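 3T3-L1 preadipocytes were differentiated with 1 μg/mL insulin, 0.25 μM dexamethasone and 0.5 mM IBMX, then used 8–12 days post-differentiation. Glycerol was measured with a glycerol kit, either directly in culture medium or in Krebs-Ringer buffer (3% BSA, 5 mM glucose) collected over 2 h after a 1 h preincubation. Experiments were repeated at least 2–3 times, each with n ≥3 technical replicates.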

## NC(=O)c1ncn([C@@H]2O[C@H](COP(=O)(O)O)[C@@H](O)[C@H]2O)c1N [AICAR, 5-aminoimidazole-4-carboxamide ribonucleotide]
3T3-L1 adipocytes [1]; indicated concentrations of AICAR
  C26 CM-induced glycerol release: reduced C26 CM-induced glycerol release at higher doses

## C#CC[C@H](NC(=O)[C@H](CCCCN)NC(=O)[C@H](CCCCN)NC(=O)[C@H](Cc1c[nH]c2ccccc12)NC(=O)[C@H](CCCCN)NC(=O)[C@H](CCSC)NC(=O)[C@H](CCCNC(=N)N)NC(=O)[C@H](CCCNC(=N)N)NC(=O)[C@H](CC(N)=O)NC(=O)[C@H](CCC(N)=O)NC(=O)[C@H](Cc1ccccc1)NC(=O)[C@H](Cc1c[nH]c2ccccc12)NC(=O)[C@@H](NC(=O)[C@H](CCCCN)NC(=O)[C@@H](NC(=O)[C@H](CCC(N)=O)NC(=O)[C@@H](N)CCCNC(=N)N)[C@@H](C)CC)[C@@H](C)CC)C(=O)N[C@@H](CC(N)=O)C(=O)N[C@@H](Cc1c[nH]cn1)C(=O)N[C@H](C(=O)N[C@@H](CCSC)C(=O)N[C@@H](CC(C)C)C(=O)N[C@@H](CC(N)=O)C(=O)N[C@@H](Cc1c[nH]cn1)C(=O)N[C@@H](CC(C)C)C(=O)N[C@@H](Cc1ccc(O)cc1)C(=O)N[C@@H](C)C(=O)N[C@@H](CC(C)C)C(=O)N[C@@H](CO)C(=O)N[C@H](C(=O)N[C@@H](CCCCN)C(=O)N[C@@H](CC(=O)O)C(=O)NCC(=O)N[C@H](C(N)=O)C(C)C)[C@@H](C)CC)C(C)C [Pen-X-ACIP]
[2]
  Degradation products in mass spectrometry: No degradation products were detected

## MK8722
3T3-L1 adipocytes [3]
  LPS-induced glycerol release: inhibited
3T3-L1 adipocytes [1]; 0.5 µM or 5 µM
  C26 CM-induced lipolysis (glycerol release): reduced C26 CM-induced lipolysis dose dependently
